ChEMBL document CHEMBL4706575, “Nonpeptidic quinazolinone derivatives as dual nucleotide-binding oligomerization domain-like receptor 1/2 antagonists for adjuvant cancer chemotherapy” (Eur J Med Chem, 2020)
Active and inactive are the calls of the source. No cut-off for these calls is given here.

Legend:
[1] = target: T1, Nucleotide-binding oligomerization domain-containing protein 1 (Homo sapiens) (UniProt Q9Y239); test: (§1) Antagonist activity at NOD1 in HEK-Blue hNOD1 cells assessed as inhibition of C12-iE-DAP-induced NFkappaB activation-mediated SEAP release preincubated for 3 hrs followed by C12-iE-DAP addition and measured after 20 hrs by spectrophotometric method; type: cell-based; settings: filed as antagonist, time 23.0 hrs
T1 sequence (whole entry): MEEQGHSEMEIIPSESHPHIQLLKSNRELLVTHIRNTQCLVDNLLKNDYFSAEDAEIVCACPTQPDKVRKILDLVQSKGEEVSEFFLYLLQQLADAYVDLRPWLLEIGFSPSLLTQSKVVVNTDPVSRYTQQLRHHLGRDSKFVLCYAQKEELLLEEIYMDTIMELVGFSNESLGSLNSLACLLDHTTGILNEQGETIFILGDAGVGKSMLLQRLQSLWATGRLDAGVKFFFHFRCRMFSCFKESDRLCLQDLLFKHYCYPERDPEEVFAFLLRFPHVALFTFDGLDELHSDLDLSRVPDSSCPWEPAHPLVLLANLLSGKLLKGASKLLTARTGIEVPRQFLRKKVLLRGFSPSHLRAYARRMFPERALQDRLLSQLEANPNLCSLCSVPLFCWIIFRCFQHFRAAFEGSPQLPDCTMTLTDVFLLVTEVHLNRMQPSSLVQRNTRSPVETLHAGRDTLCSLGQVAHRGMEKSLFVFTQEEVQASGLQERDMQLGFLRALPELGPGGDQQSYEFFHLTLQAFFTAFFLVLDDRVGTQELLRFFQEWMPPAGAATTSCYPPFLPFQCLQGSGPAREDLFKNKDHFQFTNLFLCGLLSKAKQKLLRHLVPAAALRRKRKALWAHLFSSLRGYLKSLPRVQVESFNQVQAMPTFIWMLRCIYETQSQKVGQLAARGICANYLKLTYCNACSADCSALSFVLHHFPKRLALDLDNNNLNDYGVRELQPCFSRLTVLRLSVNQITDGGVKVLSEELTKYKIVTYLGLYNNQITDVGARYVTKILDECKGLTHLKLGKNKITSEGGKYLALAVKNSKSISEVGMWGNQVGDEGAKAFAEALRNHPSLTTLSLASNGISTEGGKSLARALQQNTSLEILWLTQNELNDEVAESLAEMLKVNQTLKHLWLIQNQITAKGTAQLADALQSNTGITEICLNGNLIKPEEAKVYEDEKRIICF

[2] = target: T2, Nucleotide-binding oligomerization domain-containing protein 1 (Homo sapiens, UniProt Q9Y239); test: as §1; type: cell-based
T2 sequence (Q9Y239 whole entry): T1 sequence (whole entry)

[3] = target: T3, Nucleotide-binding oligomerization domain-containing protein 2 (Homo sapiens, UniProt Q9HC29); test: Antagonist activity at NOD2 in HEK-Blue hNOD2 cells assessed as inhibition of MDP-induced NFkappaB activation-mediated SEAP release preincubated for 3 hrs followed by MDP addition and measured after 20 hrs by spectrophotometric method; type: cell-based
Summary of the method: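 HEK-Blue hNOD2 cells preincubated 3 h with a range of concentrations, then MDP 100 ng/mL for 20 h. SEAP quantified. SRB assay run to exclude cytotoxicity. IC50 by nonlinear semi-logarithmic fit, mean ± SD, n = 3.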

[4] = Half life in mouse liver microsomes at 1.25 uM preincubated for 5 mins followed by NADPH generating system addition and measured for 120 mins by LC-MS/MS analysis; type: ADME, Microsome
Summary of the method: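 Mouse liver microsomes (1.25 mg/mL protein) in 100 mM phosphate pH 7.4 with 1.25 µM compound, preincubated 5 min at 37 °C. Reaction started with NADPH-generating system (1 mM NADP, 10 mM MgCl2, 10 mM G6P, 0.5 U/mL G6PDH). Sampled at 0–120 min, quenched with MeOH/ACN 1:1, analysed by LC-MS/MS.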

[5] = target: T1, Nucleotide-binding oligomerization domain-containing protein 1 (Homo sapiens); test: Antagonist activity at NOD1 in human THP-1 cells assessed as inhibition of C12-iE-DAP-induced increase in RIP2 phosphorylation at 1 to 10 uM preincubated for 1 hr followed by C12-iE-DAP addition and measured after 30 mins by Western blot analysis; type: cell-based; settings: filed as antagonist, dose 1-10 µM, time 1.5 hrs
Summary of the method: (§2)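 Serum-starved THP-1 cells pretreated with compound (1.0 or 10 µM) or without for 1 h. Then C12-iE-DAP 500 ng/mL (NOD1) or MDP (NOD2) for 30 min. Lysed in cold whole-cell buffer. Western blot for IκBα and for total and phospho RIP2, IKKα/β, p65, JNK, p38 and ERK1/2. β-actin as loading control.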

[6] = target: T1, Nucleotide-binding oligomerization domain-containing protein 1 (Homo sapiens); test: Antagonist activity at NOD1 in human THP-1 cells assessed as inhibition of C12-iE-DAP-induced increase in IKKalpha/beta phosphorylation at 1 to 10 uM preincubated for 1 hr followed by C12-iE-DAP addition and measured after 30 mins by Western blot analysis; type: cell-based; settings: filed as antagonist, dose 1-10 µM, time 1.5 hrs; summary of the method: as §2
[7] = target: T1, Nucleotide-binding oligomerization domain-containing protein 1 (Homo sapiens); test: Antagonist activity at NOD1 in human THP-1 cells assessed as inhibition of C12-iE-DAP-induced increase in p65 phosphorylation at 1 to 10 uM preincubated for 1 hr followed by C12-iE-DAP addition and measured after 30 mins by Western blot analysis; type: cell-based; settings: filed as antagonist, dose 1-10 µM, time 1.5 hrs; summary of the method: as §2
[8] = target: T1, Nucleotide-binding oligomerization domain-containing protein 1 (Homo sapiens); test: Antagonist activity at NOD1 in human THP-1 cells assessed as inhibition of C12-iE-DAP-induced increase in JNK phosphorylation at 1 to 10 uM preincubated for 1 hr followed by C12-iE-DAP addition and measured after 30 mins by Western blot analysis; type: cell-based; settings: filed as antagonist, dose 1-10 µM, time 1.5 hrs; summary of the method: as §2
[9] = target: T3, Nucleotide-binding oligomerization domain-containing protein 2; test: Antagonist activity at NOD2 in human THP-1 cells assessed as inhibition of MDP-induced increase in RIP2 phosphorylation preincubated for 1 hr followed by MDP addition and measured after 30 mins by Western blot analysis; type: cell-based; settings: filed as antagonist, dose 1-10 µM, time 1.5 hrs; summary of the method: as §2
[10] = target: T1, Nucleotide-binding oligomerization domain-containing protein 1 (Homo sapiens); test: Antagonist activity at NOD1 in human THP-1 cells assessed as inhibition of C12-iE-DAP-induced IL6 mRNA expression preincubated for 1 hr followed by C12-iE-DAP addition and measured after 90 mins by qRT-PCR analysis; type: cell-based; settings: filed as antagonist, dose 1-10 µM, time 150.0 min
Summary of the method: (§3)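 THP-1 cells in RPMI-1640 with 10% FBS, treated with compound (1.0 or 10 µM) or vehicle for 1 h. Then stimulated 90 min with C12-iE-DAP 500 ng/mL (NOD1) or MDP (NOD2). IL-6, TNF-α and IL-8 mRNA measured by qRT-PCR. Mean ± SD, n = 6, two-tailed t-test.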

[11] = target: T3, Nucleotide-binding oligomerization domain-containing protein 2; test: Antagonist activity at NOD2 in human THP-1 cells assessed as inhibition of MDP-induced IL6 mRNA expression preincubated for 1 hr followed by MDP addition and measured after 90 mins by qRT-PCR analysis; type: cell-based; settings: filed as antagonist, dose 1-10 µM, time 150.0 min; summary of the method: as §3
[12] = target: T3, Nucleotide-binding oligomerization domain-containing protein 2; test: Antagonist activity at NOD2 in human THP-1 cells assessed as inhibition of MDP-induced IL8 mRNA expression preincubated for 1 hr followed by MDP addition and measured after 90 mins by qRT-PCR analysis; type: cell-based; settings: filed as antagonist, dose 1-10 µM, time 150.0 min; summary of the method: as §3
[13] = system: B16-F10; test: Potentiation of paclitaxel-induced antitumor activity against mouse B16-F10 cells implanted in C57BL/6 mouse assessed as tumor growth inhibition at 50 mg/kg, iv administered every other day for 15 days measured 24 hrs post last dose (reference value: 64.07%); type: functional; settings: 384 h, time 16 day, read-out: TGI

T3 sequence (Q9HC29 whole entry, the tested form may be a part): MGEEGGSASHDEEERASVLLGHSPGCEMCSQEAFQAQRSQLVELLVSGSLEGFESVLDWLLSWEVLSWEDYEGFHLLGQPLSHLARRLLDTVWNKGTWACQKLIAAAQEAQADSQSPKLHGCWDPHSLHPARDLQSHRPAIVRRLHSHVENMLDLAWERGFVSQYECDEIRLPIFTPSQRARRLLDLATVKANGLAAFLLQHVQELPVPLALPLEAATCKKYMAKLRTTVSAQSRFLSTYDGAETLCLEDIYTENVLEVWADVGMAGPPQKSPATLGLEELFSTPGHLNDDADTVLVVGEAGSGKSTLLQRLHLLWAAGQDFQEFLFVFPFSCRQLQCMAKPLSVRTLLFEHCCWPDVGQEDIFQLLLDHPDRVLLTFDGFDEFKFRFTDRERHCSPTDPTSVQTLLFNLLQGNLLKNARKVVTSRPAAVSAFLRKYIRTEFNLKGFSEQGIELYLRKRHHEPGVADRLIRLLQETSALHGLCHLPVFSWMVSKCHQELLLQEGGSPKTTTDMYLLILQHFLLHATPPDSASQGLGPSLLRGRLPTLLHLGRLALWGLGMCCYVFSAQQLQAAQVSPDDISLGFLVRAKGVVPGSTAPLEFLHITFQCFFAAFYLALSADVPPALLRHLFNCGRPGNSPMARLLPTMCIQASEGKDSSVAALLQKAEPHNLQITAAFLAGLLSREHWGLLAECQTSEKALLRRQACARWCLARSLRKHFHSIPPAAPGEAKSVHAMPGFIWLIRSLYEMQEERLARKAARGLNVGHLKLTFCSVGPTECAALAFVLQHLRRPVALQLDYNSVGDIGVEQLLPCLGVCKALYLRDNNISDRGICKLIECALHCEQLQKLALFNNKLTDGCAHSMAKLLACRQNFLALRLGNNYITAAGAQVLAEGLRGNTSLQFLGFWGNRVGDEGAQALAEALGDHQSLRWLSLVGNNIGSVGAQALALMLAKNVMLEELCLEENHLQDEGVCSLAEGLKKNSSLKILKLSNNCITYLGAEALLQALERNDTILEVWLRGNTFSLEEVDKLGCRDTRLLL

## O=C(NCCCOc1ccc(C(F)(F)F)cc1)c1cc2ncn(CC(=O)N3CCCC(F)(F)C3)c(=O)c2cc1-c1cccc(Cl)c1
[1]
  inhibition: Dose-dependent effect
[2]
  IC50: 1130 nM
[3]
  IC50: 770 nM
[3]; filed as antagonist, time 23.0 hrs
  inhibition: Dose-dependent effect
[4]
  half-life at 1.25 µM: 1.13 h
[5]
  inhibition: Active
[6]
  inhibition: Active
[7]
  inhibition: Active
[8]
  inhibition: Active
[9]
  inhibition: Dose-dependent effect
[10]
  inhibition: Dose-dependent effect
[11]
  inhibition: Dose-dependent effect
[12]
  inhibition: Dose-dependent effect
[13]
  inhibition in vivo at 50 mg/kg: 85.5%
